Calls of active or inactive are those of the source. The calls are words filed in the database; no cut-off is given here. Numbered stars: 1 amine (or outer) side, 2 acyl side, 3 side chain; on linkers, the order of the positions; unused ones are H or OH. Bridge positions count the residues as written; N and C are the ends. Square brackets hold non-standard residues; d marks the D form. Peptide text beside a SMILES is read from it. * marks the point of attachment. Orn(4R-OH,5R-OH) = O=C([C@H](C[C@@H](O)[C@@H](O)N[*:3])N[*:1])[*:2]; hTyr(3S-OH,4S-OH) = N[C@H](C(=O)O)[C@H](O)[C@@H](O)c1ccc(O)cc1; Pro(3S-OH,4S-Me) = C[C@H]1CN[C@H](C(=O)O)[C@H]1O; Palmitoyl = CCCCCCCCCCCCCCCC(=O)*; Hyp = O=C(O)[C@@H]1C[C@@H](O)CN1
Columns and labels:
Saccharomyces cerevisiae [1] = assay: Antifungal activity against Saccharomyces cerevisiae MYH 500 assessed as growth inhibition in presence of 80 mM sodium fluoride after 9 hrs; type: functional, organism-based
Summary of the method: (§1)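 S. cerevisiae growth in liquid medium with amphotericin B over a concentration series, plus a fixed 30 mM or 80 mM of NaF, KCl or NaCl. Cultures were shaken at 30°C for 9 h.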

Saccharomyces cerevisiae [2] = assay: Antifungal activity against Saccharomyces cerevisiae MYH 500 assessed as growth inhibition in presence of 30 mM sodium fluoride after 9 hrs; type: functional, organism-based; summary of the method: as §1
Saccharomyces cerevisiae [3] = assay: Antifungal activity against Saccharomyces cerevisiae MYH 500 assessed as growth inhibition in presence of 80 mM NaCl after 9 hrs; type: functional, organism-based; summary of the method: as §1
Saccharomyces cerevisiae [4] = assay: Antifungal activity against Saccharomyces cerevisiae MYH 500 assessed as growth inhibition in presence of 30 mM NaCl after 9 hrs; type: functional, organism-based; summary of the method: as §1
Saccharomyces cerevisiae [5] = assay: Antifungal activity against Saccharomyces cerevisiae MYH 500 assessed as growth inhibition in presence of 80 mM Kcl after 9 hrs; type: functional, organism-based; summary of the method: as §1
Saccharomyces cerevisiae [6] = assay: Antifungal activity against Saccharomyces cerevisiae MYH 500 at 30 to 70 nM after 48 hrs; type: functional, organism-based
Summary of the method: (§2)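 S. cerevisiae growth curves in liquid medium over 48 h. Amphotericin B was tested alone or at a fixed 10 nM or 20 nM with a range of sodium fluoride concentrations. Growth was followed as culture density.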

Saccharomyces cerevisiae [7] = assay: Antifungal activity against Saccharomyces cerevisiae MYH 500 assessed as growth inhibition at 300 nM after 48 hrs; type: functional, organism-based; summary of the method: as §2
Saccharomyces cerevisiae [8] = assay: Antifungal activity against Saccharomyces cerevisiae MYH 500 at 10 nM after 48 hrs; type: functional, organism-based; summary of the method: as §2
Saccharomyces cerevisiae [9] = assay: Potentiation of fluoride-induced antimicrobial effect against Saccharomyces cerevisiae MYH 500 assessed as increase in growth inhibition at 10 nM in presence of 30 to 100 mM sodium fluoride after 48 hrs; type: functional, organism-based; summary of the method: as §2
Saccharomyces cerevisiae [10] = assay: Potentiation of fluoride-induced antimicrobial effect against Saccharomyces cerevisiae MYH 500 assessed as increase in growth inhibition at 20 nM in presence of 30 to 100 mM sodium fluoride after 48 hrs; type: functional, organism-based; summary of the method: as §2
Saccharomyces cerevisiae [11] = assay: Potentiation of fluoride-induced antimicrobial effect against Saccharomyces cerevisiae MYH 500 assessed as increase in growth inhibition at 10 nM in presence of 60 mM sodium fluoride after 48 hrs; type: functional, organism-based; summary of the method: as §2
Saccharomyces cerevisiae [12] = assay: Antifungal activity against Saccharomyces cerevisiae MYH 500 assessed as growth inhibition in presence of 30 mM sodium fluoride after 48 hrs relative to untreated control; type: functional
Saccharomyces cerevisiae [13] = assay: Antifungal activity against Saccharomyces cerevisiae MYH 500 assessed as growth inhibition in presence of 80 mM sodium fluoride after 48 hrs relative to untreated control; type: functional
Saccharomyces cerevisiae [14] = assay: Antifungal activity against Saccharomyces cerevisiae MYH 500 assessed as growth inhibition in presence of 30 mM Kcl after 9 hrs; type: functional, organism-based; summary of the method: as §1
Neurospora crassa [15] = assay: Antifungal activity against Neurospora crassa FGSC 2225 assessed as growth inhibition at 300 nM after 24 hrs; type: functional, organism-based
Summary of the method: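 N. crassa, a filamentous fungus, was grown in liquid medium with amphotericin B for 24 h. Growth was scored visually in tubes, and the lowest concentration showing little or no visible growth was noted.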

Neurospora crassa [16] = assay: Antifungal activity against Neurospora crassa FGSC 2225 assessed as growth inhibition in presence of 10 mM sodium fluoride after 24 hrs relative to untreated control; type: functional
Summary of the method: (§3)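 Filamentous fungus grown in liquid medium tubes with fluoride plus a drug series. Growth was scored visually after 24 h. The endpoint was the lowest concentration tube showing little or no visible growth.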

Neurospora crassa [17] = assay: Antifungal activity against Neurospora crassa FGSC 2225 assessed as growth inhibition in presence of 30 mM sodium fluoride after 24 hrs relative to untreated control; type: functional; summary of the method: as §3
Aspergillus nidulans [18] = assay: Antifungal activity against Aspergillus nidulans ATCC 38163 assessed as growth inhibition in presence of 30 mM sodium fluoride after 24 hrs; type: functional, organism-based
Aspergillus nidulans [19] = assay: Antifungal activity against Aspergillus nidulans ATCC 38163 assessed as growth inhibition in presence of 10 mM sodium fluoride after 24 hrs; type: functional, organism-based
Saccharomyces cerevisiae [20] = assay: Antifungal activity against Saccharomyces cerevisiae MYH 500 assessed as growth inhibition at 3 mM in presence of 30 mM sodium fluoride after 24 hrs relative to untreated control; type: functional, organism-based
Saccharomyces cerevisiae [21] = assay: Antifungal activity against Saccharomyces cerevisiae MYH 500 assessed as growth inhibition at 3 mM in presence of 30 mM sodium fluoride after 48 hrs relative to untreated control; type: functional
Saccharomyces cerevisiae [22] = assay: Antifungal activity against Saccharomyces cerevisiae MYH 500 assessed as growth inhibition at 3 mM after 48 hrs; type: functional, organism-based

CCC(C)n1ncn(-c2ccc(N3CCN(c4ccc(OCC5COC(Cn6cncn6)(c6ccc(Cl)cc6Cl)O5)cc4)CC3)cc2)c1=O (centres undefined)
growth inhibition (GI) (Saccharomyces cerevisiae [1]): inactive | growth inhibition (GI) (Saccharomyces cerevisiae [2]): inactive

CN(C/C=C/C#CC(C)(C)C)Cc1cccc2ccccc12
growth inhibition (GI) (Saccharomyces cerevisiae [1]): inactive | growth inhibition (GI) (Saccharomyces cerevisiae [2]): inactive

Cc1cccc(N(C)C(=S)Oc2ccc3ccccc3c2)c1
growth inhibition (GI) (Saccharomyces cerevisiae [1]): inactive | growth inhibition (GI) (Saccharomyces cerevisiae [2]): inactive

CCCCCCCCCCCCCCCC(=O)N[C@H]1C[C@@H](O)[C@@H](O)NC(=O)[C@@H]2[C@@H](O)[C@@H](C)CN2C(=O)[C@H]([C@@H](C)O)NC(=O)[C@H]([C@H](O)[C@@H](O)c2ccc(O)cc2)NC(=O)[C@@H]2C[C@@H](O)CN2C(=O)[C@H]([C@@H](C)O)NC1=O (Palmitoyl-[Orn(4R-OH,5R-OH)]T[Hyp][hTyr(3S-OH,4S-OH)]T[Pro(3S-OH,4S-Me)]; lactam 1-C)
growth inhibition (GI) (Saccharomyces cerevisiae [2]): inactive

C[C@@H]1[C@H](O)[C@@H](C)/C=C/C=C/C=C/C=C/C=C/C=C/C=C/[C@H](O[C@@H]2O[C@H](C)[C@@H](O)[C@H](N)[C@@H]2O)C[C@@H]2O[C@](O)(C[C@@H](O)C[C@@H](O)[C@H](O)CC[C@@H](O)C[C@@H](O)CC(=O)O[C@H]1C)C[C@H](O)[C@H]2C(=O)O [AMPHOTERICIN B]
growth inhibition (GI) (Saccharomyces cerevisiae [3]): Active | growth inhibition (GI) (Saccharomyces cerevisiae [4]): Active | growth inhibition (GI) (Saccharomyces cerevisiae [5]): Active | Activity (Saccharomyces cerevisiae [6]): inactive | growth inhibition (GI) (Saccharomyces cerevisiae [7]): Active | Activity (Saccharomyces cerevisiae [8]): inactive | growth inhibition (GI) (Saccharomyces cerevisiae [9]): Active | growth inhibition (GI) (Saccharomyces cerevisiae [10]): Active | growth inhibition (GI) (Saccharomyces cerevisiae [11]): Active | fold change (FC) (Saccharomyces cerevisiae [12]): 10 | fold change (FC) (Saccharomyces cerevisiae [13]): 30 | growth inhibition (GI) (Saccharomyces cerevisiae [14]): Active | growth inhibition (GI) (Neurospora crassa [15]): inactive | fold change (FC) (Neurospora crassa [16]): 4 | fold change (FC) (Neurospora crassa [17]): 10 | growth inhibition (GI) (Aspergillus nidulans [18]): Active | growth inhibition (GI) (Aspergillus nidulans [19]): Active

N=C(N)NCCC[C@@H]1NC(=O)[C@H](CCCNC(=N)N)NC(=O)[C@H](CCCNC(=N)N)NC(=O)[C@H](CCCNC(=N)N)NC(=O)[C@H](CCCNC(=N)N)NC(=O)[C@H](CCCNC(=N)N)NC(=O)[C@H](CCCNC(=N)N)NC1=O [NOVEXATIN]
growth inhibition (GI) (Saccharomyces cerevisiae [20]): Active | fold change (FC) (Saccharomyces cerevisiae [21]): >3 | growth inhibition (GI) (Saccharomyces cerevisiae [22]): Active

NYSTATIN
growth inhibition (GI) (Saccharomyces cerevisiae [1]): Active | growth inhibition (GI) (Saccharomyces cerevisiae [2]): Active

Reference: ChEMBL document CHEMBL2203216, “Fluoride enhances the activity of fungicides that destabilize cell membranes” (2012)
